{"source": "ChEMBL document CHEMBL1150357", "about": "“Synthesis and preliminary evaluation of some substituted coumarins as anticonvulsant agents” (Bioorg Med Chem, 2008)", "key": {"[1]": {"system": "Mus musculus", "assay": "Anticonvulsant activity against strychnine-induced seizures in Albino mouse assessed as survival time at 100 mg/kg, po administered 1 hr before strychnine challenge", "type": "functional"}, "[2]": {"system": "Mus musculus", "assay": "Anticonvulsant activity in Albino mouse assessed as protection against pentylenetetrazole-induced seizures at 100 mg/kg, ip administered 1 hr before pentylenetetrazole challenge", "type": "functional", "conditions": "route intraperitoneal", "summary_of_the_method": "(§1)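 Male albino mice (25–30 g), housed in groups of 10 and acclimated ≥2 days with free food and water. Test agent suspended in water with 2% Tween 80 and given ip. PTZ 112 mg/kg ip injected 1 h later. Mice without generalized convulsions scored as protected, expressed as % protection. PD50 by log-linear regression of dose-response across 50, 100, 200 mg/kg.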"}, "[3]": {"assay": "Dissociation constant, pKa of the compound", "type": "physicochemical", "summary_of_the_method": "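Spectrophotometric pKa. Spectra of ionized and unionized forms recorded in 0.1 M HCl and 0.1 M NaOH with DMF. Absorbance read at the wavelength of maximal difference in phosphate buffer (Na2HPO4/KH2PO4, 0.15 M) with DMF at pH 7.6, 7.4, 7 and 6.8. pKa = pH + log[(Ai−A)/(A−Au)], averaged with SD.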"}, "[4]": {"system": "Mus musculus", "assay": "Anticonvulsant activity in Albino mouse assessed as protection against pentylenetetrazole-induced seizures at 50 mg/kg, ip administered 1 hr before pentylenetetrazole challenge", "type": "functional", "conditions": "route intraperitoneal", "summary_of_the_method": "as §1"}, "[5]": {"system": "Mus musculus", "assay": "Anticonvulsant activity in Albino mouse assessed as protection against pentylenetetrazole-induced seizures at 200 mg/kg, ip administered 1 hr before pentylenetetrazole challenge", "type": "functional", "conditions": "route intraperitoneal", "summary_of_the_method": "as §1"}, "[6]": {"system": "Mus musculus", "assay": "Anticonvulsant activity in ip dosed Albino mouse assessed as protection against pentylenetetrazole-induced seizures administered 1 hr before pentylenetetrazole challenge", "type": "functional", "conditions": "read-out: PD50", "summary_of_the_method": "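PTZ model in male albino mice (25–30 g), 10 per group. Test agents suspended in water with 2% Tween 80 and given ip at graded doses (50, 100, 200 mg/kg). Pentylenetetrazole 112 mg/kg ip given 1 h later. Absence of generalized convulsions scored as protection. PD50 obtained by log-linear regression of dose–response curves.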"}, "[7]": {"assay": "Toxicity against Albino mouse assessed as mortality after 24 hrs", "type": "organism-based", "conditions": "in vivo", "summary_of_the_method": "(§2)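 Male albino mice (25–30 g), groups of 8. Single injected doses at equal log intervals (400, 800, 1600, 3200 mg/kg), bracketed by preliminary no-kill and LD100 doses. Deaths counted at 24 h. LD50 calculated by the Spearman–Karber method.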"}, "[8]": {"system": "Mus musculus", "assay": "Toxicity against Albino mouse assessed as mortality at 3200 mg/kg after 24 hrs", "type": "organism-based", "set-up": "dose 3200 mg/kg", "conditions": "in vivo", "summary_of_the_method": "as §2"}, "[9]": {"system": "Mus musculus", "assay": "Toxicity against Albino mouse assessed as mortality at 400 mg/kg after 24 hrs", "type": "organism-based", "set-up": "dose 400 mg/kg", "conditions": "in vivo", "summary_of_the_method": "as §2"}, "[10]": {"system": "Mus musculus", "assay": "Anticonvulsant activity in Albino mouse assessed as protection against pentylenetetrazole-induced seizures at 20 mg/kg, ip administered 1 hr before pentylenetetrazole challenge", "type": "functional", "conditions": "route intraperitoneal", "summary_of_the_method": "(§3)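 Male albino mice (25–30 g), housed 10 per group and acclimated for at least 2 days. Dosed ip, suspended in water with 2% Tween 80. Pentylenetetrazole 112 mg/kg ip given 1 h later. Mice without generalized convulsions counted as protected; reported as % protection.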"}, "[11]": {"system": "Mus musculus", "assay": "Anticonvulsant activity in Albino mouse assessed as protection against pentylenetetrazole-induced seizures at 10 mg/kg, ip administered 1 hr before pentylenetetrazole challenge", "type": "functional", "conditions": "route intraperitoneal", "summary_of_the_method": "as §3"}, "[12]": {"system": "Mus musculus", "assay": "Anticonvulsant activity in Albino mouse assessed as protection against pentylenetetrazole-induced seizures at 30 mg/kg, ip administered 1 hr before pentylenetetrazole challenge", "type": "functional", "conditions": "route intraperitoneal", "summary_of_the_method": "as §3"}}, "data": [{"smiles": "CCNc1nc2ccc3oc(=O)ccc3c2s1", "values": [{"measurement": "Survival", "setting": "[1]", "value": 6.26, "unit": "min"}]}, {"smiles": "CCOC(=O)c1s/c(=N/c2ccc3oc(=O)ccc3c2)n(C2CCCCC2)c1C", "values": [{"measurement": "Activity", "setting": "[2]", "value": 60, "unit": "%"}, {"measurement": "Survival", "setting": "[1]", "value": 3.14, "unit": "min"}]}, {"smiles": "CNc1nc2ccc3oc(=O)ccc3c2s1", "values": [{"measurement": "Activity", "setting": "[2]", "value": 0, "unit": "%"}]}, {"smiles": "CCN1C(=O)/C(=C/c2ccc(Cl)cc2)S/C1=N/c1ccc2oc(=O)ccc2c1", "values": [{"measurement": "Survival", "setting": "[1]", "value": 5.18, "unit": "min"}]}, {"smiles": "CCn1c(-c2ccc(OC)cc2)cs/c1=N/c1ccc2oc(=O)ccc2c1", "values": [{"measurement": "pKa", "setting": "[3]", "value": 7.63}, {"measurement": "Activity", "setting": "[4]", "value": 20, "unit": "%"}, {"measurement": "Activity", "setting": "[5]", "value": 60, "unit": "%"}, {"measurement": "Activity", "setting": "[2]", "value": 60, "unit": "%"}, {"measurement": "Survival", "setting": "[1]", "value": 7.55, "unit": "min"}, {"measurement": "ED50", "setting": "[6]", "value": 138, "unit": "mg/kg"}]}, {"smiles": "CCNC(=S)Nc1ccc2oc(=O)ccc2c1", "values": [{"measurement": "pKa", "setting": "[3]", "value": 5.62}, {"measurement": "Activity", "setting": "[4]", "value": 20, "unit": "%"}, {"measurement": "Activity", "setting": "[5]", "value": 70, "unit": "%"}, {"measurement": "Activity", "setting": "[2]", "value": 60, "unit": "%"}, {"measurement": "Survival", "setting": "[1]", "value": 3.92, "unit": "min"}, {"measurement": "ED50", "setting": "[6]", "value": 125, "unit": "mg/kg"}]}, {"smiles": "O=c1ccc2cc(NC(=S)NC3CCCCC3)ccc2o1", "values": [{"measurement": "Activity", "setting": "[2]", "value": 30, "unit": "%"}, {"measurement": "Survival", "setting": "[1]", "value": 5.02, "unit": "min"}]}, {"smiles": "O=c1ccc2cc(NC(=S)Nc3ccc(Cl)cc3)ccc2o1", "values": [{"measurement": "Activity", "setting": "[2]", "value": 20, "unit": "%"}, {"measurement": "Survival", "setting": "[1]", "value": 5.33, "unit": "min"}]}, {"smiles": "O=C1CS/C(=N/c2nc3ccc4oc(=O)ccc4c3s2)N1", "values": [{"measurement": "Activity", "setting": "[2]", "value": 40, "unit": "%"}, {"measurement": "Survival", "setting": "[1]", "value": 5.44, "unit": "min"}]}, {"smiles": "CCOC(=O)c1s/c(=N/c2ccc3oc(=O)ccc3c2)n(C)c1C", "values": [{"measurement": "Activity", "setting": "[2]", "value": 0, "unit": "%"}]}, {"smiles": "CCOC(=O)c1s/c(=N/c2ccc3oc(=O)ccc3c2)n(CC)c1C", "values": [{"measurement": "pKa", "setting": "[3]", "value": 7.44}, {"measurement": "Activity", "setting": "[4]", "value": 30, "unit": "%"}, {"measurement": "LD50 at 24 h", "setting": "[7]", "value": 1450, "unit": "mg/kg"}, {"measurement": "Activity", "setting": "[8]", "value": "Toxic"}, {"measurement": "Activity", "setting": "[9]", "value": "Non-toxic"}, {"measurement": "Activity", "setting": "[5]", "value": 90, "unit": "%"}, {"measurement": "Activity", "setting": "[2]", "value": 80, "unit": "%"}, {"measurement": "Survival", "setting": "[1]", "value": 5, "unit": "min"}, {"measurement": "ED50", "setting": "[6]", "value": 95, "unit": "mg/kg"}]}, {"smiles": "COc1ccc(-c2cs/c(=N/c3ccc4oc(=O)ccc4c3)n2-c2ccc(Cl)cc2)cc1", "values": [{"measurement": "Activity", "setting": "[2]", "value": 30, "unit": "%"}]}, {"smiles": "O=C(CCl)Nc1nc2ccc3oc(=O)ccc3c2s1", "values": [{"measurement": "Activity", "setting": "[2]", "value": 0, "unit": "%"}, {"measurement": "Survival", "setting": "[1]", "value": 4.4, "unit": "min"}]}, {"smiles": "CCN1C(=O)CS/C1=N/c1ccc2oc(=O)ccc2c1", "values": [{"measurement": "Activity", "setting": "[2]", "value": 30, "unit": "%"}]}, {"smiles": "CCN1C(=O)/C(=C/c2ccc([N+](=O)[O-])cc2)S/C1=N/c1ccc2oc(=O)ccc2c1", "values": [{"measurement": "Activity", "setting": "[2]", "value": 30, "unit": "%"}, {"measurement": "Survival", "setting": "[1]", "value": 4.85, "unit": "min"}]}, {"smiles": "CCn1c(-c2ccc(Br)cc2)cs/c1=N/c1ccc2oc(=O)ccc2c1", "values": [{"measurement": "Activity", "setting": "[2]", "value": 30, "unit": "%"}, {"measurement": "Survival", "setting": "[1]", "value": 8.36, "unit": "min"}]}, {"smiles": "CCCN1C(=O)CS/C1=N/c1ccc2oc(=O)ccc2c1", "values": [{"measurement": "Survival", "setting": "[1]", "value": 5.4, "unit": "min"}]}, {"smiles": "COc1ccc(-c2cs/c(=N/c3ccc4oc(=O)ccc4c3)n2C2CCCCC2)cc1", "values": [{"measurement": "Activity", "setting": "[2]", "value": 20, "unit": "%"}, {"measurement": "Survival", "setting": "[1]", "value": 4.5, "unit": "min"}]}, {"smiles": "CCC1(c2ccccc2)C(=O)NC(=O)NC1=O", "note": "[PHENOBARBITAL]", "values": [{"measurement": "Activity", "setting": "[10]", "value": 70, "unit": "%"}, {"measurement": "Activity", "setting": "[11]", "value": 40, "unit": "%"}, {"measurement": "Activity", "setting": "[12]", "value": 90, "unit": "%"}, {"measurement": "ED50", "setting": "[6]", "value": 16, "unit": "mg/kg"}]}, {"smiles": "O=C1NC(=O)C(c2ccccc2)(c2ccccc2)N1", "note": "[PHENYTOIN]", "values": [{"measurement": "Survival", "setting": "[1]", "value": 13.8, "unit": "min"}]}]}
